Our source for the MIC and Activity values is ChEMBL document CHEMBL5532717, “Facile Halogenation of Antimicrobial Peptides As Demonstrated by Producing Bromotryptophan-Labeled Nisin Variants with Enhanced Antimicrobial Activity” (2024).

Experiment [1] concerns Staphylococcus aureus. The experiment can be described thus: Antibacterial activity against Staphylococcus aureus LMG10147 assessed as reduction in bacterial growth by broth microdilution method. Format: functional. The essentials: (§1)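 Broth microdilution MIC: inoculum adjusted to approximately 5 × 10^5 CFU/mL. Plates incubated overnight at 37 °C, or at 30 °C for L. lactis. MIC taken as the lowest concentration with no visible growth.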

Experiment [2] has as its system Lactococcus lactis. The experiment can be described thus: Antibacterial activity against Lactococcus lactis MG1363 assessed as reduction in bacterial growth by broth microdilution method. Type of experiment: functional. An outline of the steps:
as §1

Experiment [3] relates to Staphylococcus aureus. The experiment can be described thus: Antibacterial activity against methicillin-resistant Staphylococcus aureus LMG15975 assessed as reduction in bacterial growth by broth microdilution method. Type of experiment: functional. An outline of the steps: (§2)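 Broth microdilution per standard guidelines; inoculum about 5 × 10^5 CFU/mL. Incubated overnight at 37 °C. MIC taken as lowest concentration with no visible growth.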
A general note: Dilution methods test growth across graded concentrations, often in twofold steps.

For experiment [4], the system named is Enterococcus faecalis. The experiment can be described thus: Antibacterial activity against vancomycin-reistant Enterococcus faecalis LMG16216 assessed as reduction in bacterial growth by broth microdilution method. Format: functional. The essentials:
as §1

Experiment [5] relates to Enterococcus faecium. The experiment can be described thus: Antibacterial activity against vancomycin-resistant Enterococcus faecium LMG16003 assessed as reduction in bacterial growth by broth microdilution method. Type of experiment: functional. An outline of the steps:
as §2

In experiment [6] the test system is Bacillus cereus. The experiment can be described thus: Antibacterial activity against Bacillus cereus CH-85 assessed as reduction in bacterial growth by broth microdilution method. Type of experiment: functional. An outline of the steps: as §1
Experiment [7] relates to Bacillus cereus. The experiment can be described thus: Bactericidal activity against Bacillus cereus CH-85 assessed as bacterial cell killing at 15 microg/ml measured for 3 hrs by time-kill assay. Type of experiment: functional. Particulars: dose 15.0 µg/ml. The essentials:
(§3)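 B. cereus CH-85 overnight culture diluted 50-fold in LB and grown at 37 °C with aeration to OD600 0.5, then adjusted to 5 × 10^5 cells/mL. Cells exposed to peptide at several concentrations in tubes at 37 °C, 180 rpm; untreated cells as negative control. Aliquots taken at time points, 10-fold serially diluted and plated on LB agar, incubated overnight at 37 °C, CFU/mL counted; triplicate.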

The test system of experiment [8] is Bacillus cereus. The experiment can be described thus: Bactericidal activity against Bacillus cereus CH-85 incubated overnight in presence of lipid II by spot-on-lawn assay. Format: functional, organism-based. The essentials: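 B. cereus CH-85 lawn: 0.1% (v/v) overnight-culture inoculum mixed into 1.5% (w/v) LB agar at 45 °C and poured. 5 μL of peptide spotted and dried. Purified lipid II (2 μL) then spotted at the edge of the inhibition halo. Plate incubated overnight at 37 °C and read for lipid II binding.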

Experiment [9] concerns Bacillus cereus. The experiment can be described thus: Bactericidal activity against Bacillus cereus CH-85 at 15 microg/ml measured for 3 hrs by time-kill assay. Type of experiment: functional, organism-based. Particulars: dose 15.0 µg/ml. The essentials:
as §3

Molecules are shown by their SMILES. ≈ marks a conversion by molar mass, not a printed value. Calls of active or inactive are those of the source. The calls are words filed in the database; no cut-off is given here.

What is called MIC is the lowest concentration that inhibits growth of the organism. On to `N[C@@H](Cc1c[nH]c2cc(Br)ccc12)C(=O)O`, for which the MIC in experiment [1] is 12.5 µg/mL (≈ 44.2 µM); in experiment [2], 0.08 µg/mL (≈ 0.283 µM); in experiment [3], 6.25 µg/mL (≈ 22.1 µM); in [4], 25 µg/mL (≈ 88.3 µM); in [5], 3.13 µg/mL (≈ 11.1 µM); in experiment [6], 6.25 µg/mL (≈ 22.1 µM).
As to `N[C@@H](Cc1c[nH]c2ccc(O)cc12)C(=O)O` [OXITRIPTAN], the MIC in experiment [1] was 12.5 µg/mL (≈ 56.8 µM); in experiment [2] it was 0.08 µg/mL (≈ 0.363 µM); in [3], greater than 12.5 µg/mL; in experiment [4], 12.5 µg/mL (≈ 56.8 µM); in experiment [5] it was 6.25 µg/mL (≈ 28.4 µM); in [6] it was 6.25 µg/mL (≈ 28.4 µM).
Take `N[C@@H](Cc1c[nH]c2ccccc12)C(=O)O` [TRYPTOPHAN]: the MIC in [1] came out at 6.25 µg/mL (≈ 30.6 µM); in experiment [2] it was 0.04 µg/mL (≈ 0.196 µM); in experiment [3], 6.25 µg/mL (≈ 30.6 µM); in [4], 12.5 µg/mL (≈ 61.2 µM); in experiment [5] it was 3.13 µg/mL (≈ 15.3 µM); in experiment [6], 6.25 µg/mL (≈ 30.6 µM).
Take `N[C@@H](Cc1c[nH]c2ccc(Br)cc12)C(=O)O`: the MIC in experiment [1] amounted to 6.25 µg/mL (≈ 22.1 µM); in [2] it was 0.04 µg/mL (≈ 0.141 µM); in [3] it was 3.13 µg/mL (≈ 11.1 µM); in experiment [4] it was 12.5 µg/mL (≈ 44.2 µM); in experiment [5] it was 3.13 µg/mL (≈ 11.1 µM); in experiment [6], 3.13 µg/mL (≈ 11.1 µM). For the same compound, the outcome in [7] and in [9] was Active. Besides, the result in experiment [8] was inactive.
As for `CCCCCCCCCC(=O)N[C@@H](Cc1c[nH]c2ccccc12)C(=O)N[C@H](CC(N)=O)C(=O)N[C@@H](CC(=O)O)C(=O)N[C@@H]1C(=O)NCC(=O)N[C@@H](CCCN)C(=O)N[C@@H](CC(=O)O)C(=O)N[C@H](C)C(=O)N[C@@H](CC(=O)O)C(=O)NCC(=O)N[C@H](CO)C(=O)N[C@@H]([C@H](C)CC(=O)O)C(=O)N[C@@H](CC(=O)c2ccccc2N)C(=O)O[C@@H]1C`, the outcome in experiment [8] was Active.
